In ChEMBL document CHEMBL4368939, “4,6-Substituted-1H-Indazoles as potent IDO1/TDO dual inhibitors” (Bioorg Med Chem, 2019):
Activity calls are given as the source filed them. The calls are words filed in the database; no cut-off is given here.

Legend:
[1] = molecular target: T1, Indoleamine 2,3-dioxygenase 1 (Homo sapiens, UniProt P14902); assay: Inhibition of human IDO1 expressed in Escherichia coli at 10 uM using L-tryptophan as substrate after 1 hr by UV absorption analysis
Procedure, shortened: (§1)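 N-terminal human IDO1 or TDO was expressed in E. coli and Ni affinity-purified. Enzyme (100 nM) was incubated with compounds for 1 h at room temperature in Ca/Mg-free potassium phosphate buffer with […], 40 mM ascorbate, 200 µg/ml catalase and 20 µM methylene blue. Stop: 30% TCA, 65°C 15 min. Kynurenine read with DMAB at 480 nm against a standard curve. Triplicate, mean ± SD.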
Target sequence in this assay (P14902 whole entry, looked up): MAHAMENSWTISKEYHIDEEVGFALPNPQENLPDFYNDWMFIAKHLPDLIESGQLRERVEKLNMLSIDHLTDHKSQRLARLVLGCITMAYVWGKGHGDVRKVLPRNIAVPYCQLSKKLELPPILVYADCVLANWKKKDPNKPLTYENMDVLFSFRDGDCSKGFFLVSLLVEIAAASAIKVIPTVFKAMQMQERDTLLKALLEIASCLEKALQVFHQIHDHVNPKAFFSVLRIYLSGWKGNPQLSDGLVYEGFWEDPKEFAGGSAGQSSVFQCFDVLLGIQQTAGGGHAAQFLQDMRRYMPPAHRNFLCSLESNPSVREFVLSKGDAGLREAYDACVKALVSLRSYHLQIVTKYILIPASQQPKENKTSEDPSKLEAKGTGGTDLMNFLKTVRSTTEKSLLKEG

[2] = molecular target: T2, Tryptophan 2,3-dioxygenase (Homo sapiens, UniProt P48775); assay: Inhibition of human TDO expressed in Escherichia coli at 10 uM using L-tryptophan as substrate after 1 hr by UV absorption analysis; procedure, shortened: as §1
Target sequence in this assay (P48775 whole entry, looked up): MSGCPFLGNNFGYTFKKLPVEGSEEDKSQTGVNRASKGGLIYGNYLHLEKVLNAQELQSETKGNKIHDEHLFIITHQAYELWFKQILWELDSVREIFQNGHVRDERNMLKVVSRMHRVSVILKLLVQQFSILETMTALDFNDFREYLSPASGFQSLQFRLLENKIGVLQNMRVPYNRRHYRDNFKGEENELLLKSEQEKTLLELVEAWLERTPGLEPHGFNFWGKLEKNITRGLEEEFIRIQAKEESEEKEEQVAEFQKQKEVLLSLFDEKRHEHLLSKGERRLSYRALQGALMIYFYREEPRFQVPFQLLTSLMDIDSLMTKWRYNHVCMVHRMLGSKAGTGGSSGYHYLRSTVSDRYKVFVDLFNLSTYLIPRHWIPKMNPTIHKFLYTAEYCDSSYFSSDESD

[3] = molecular target: T1, Indoleamine 2,3-dioxygenase 1; assay: Inhibition of human IDO1 expressed in Escherichia coli using L-tryptophan as substrate after 1 hr by UV absorption analysis; procedure, shortened: as §1
Target sequence in this assay (P14902 whole entry): as the sequence (P14902 whole entry, looked up) above

CT26 [4] = assay: Antitumor activity against mouse CT26 cells transplanted in Balb/c mouse assessed as tumor growth inhibition at 40 mg/kg/day, po administered for 18 consecutive days relative to control; format: functional; conditions: read-out: TGI
Procedure, shortened: (§2)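 CT26 cells (100 µL of 1 × 10^7 cells/mL suspension) were injected s.c. into Balb/c mice. After 4 days, mice were randomized, 6 per group, and dosed orally once daily at 20, 40 or 80 mg/kg/day. Vehicle was 5% DMSO, 20% PEG400 and 75% deionized water. Tumors were measured by caliper every 3 days; volume = a × b²/2.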

[5] = molecular target: T1, Indoleamine 2,3-dioxygenase 1; assay: Inhibition of IDO1 in IFN-gamma-induced human HeLa cells assessed as reduction in L-kynurenine level after 24 hrs; format: cell-based
Procedure, shortened: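 HeLa cells were plated for 24 h, then given IFNγ (50 ng/mL) plus inhibitors for 24 h; vehicle was 0.5% DMSO. Medium was mixed with 30% TCA and centrifuged. Supernatant kynurenine was reacted with 2% p-DMAB in acetic acid, read at 480 nm and quantified against an L-kynurenine standard curve. Triplicate, mean ± SD.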

HeLa [6] = assay: Reduction in IFN-gamma-induced IDO1 expression in human HeLa cells by Western blot analysis; format: functional, cell-based
Procedure, shortened: (§3)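 HeLa cells were pretreated for 2 h with inhibitors (10, 20, 50 µM) or a JAK inhibitor (1 µM), then given IFNγ 50 ng/mL for 24 h; 0.5% DMSO served as negative control. RIPA lysates with equal protein were run on 10% SDS-PAGE and blotted to nitrocellulose. Probes: rabbit anti-IDO1 (1:1000) and anti-GAPDH (1:4000) overnight at 4°C; HRP anti-rabbit 90 min.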

[7] = molecular target: T2, Tryptophan 2,3-dioxygenase; assay: Inhibition of human TDO expressed in Escherichia coli at using L-tryptophan as substrate after 1 hr by UV absorption analysis; procedure, shortened: as §1
Target sequence in this assay (P48775 whole entry): as the sequence (P48775 whole entry, looked up) above

CT26 [8] = assay: Antitumor activity against mouse CT26 cells transplanted in Balb/c mouse assessed as tumor growth inhibition at 80 mg/kg/day, po administered for 18 consecutive days relative to control; format: functional; conditions: read-out: TGI; procedure, shortened: as §2
HeLa [9] = assay: Reduction in IFN-gamma-induced GAPDH expression in human HeLa cells by Western blot analysis; format: ADME, cell-based; procedure, shortened: as §3
[10] = molecular target: T2, Tryptophan 2,3-dioxygenase; assay: Inhibition of human TDO expressed in human A172 assessed as reduction in kynurenine formation using L-tryptophan as substrate after 24 hrs
Procedure, shortened: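 A172 cells, which express TDO highly, were plated at 2 × 10^4 cells/well overnight. Cells were then exposed to compounds with L-Trp (20 µg/ml) for 24 h. Medium was treated with 30% TCA at 65°C for 30 min and centrifuged. Kynurenine was measured with 2% p-DMAB at 480 nm against an L-kynurenine standard curve.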

CT26 [11] = assay: Antitumor activity against mouse CT26 cells transplanted in Balb/c mouse assessed as tumor growth inhibition at 20 mg/kg/day, po administered for 18 consecutive days relative to control; format: functional; conditions: read-out: TGI; procedure, shortened: as §2
[12] = molecular target: T2, Tryptophan 2,3-dioxygenase; assay: Inhibition of TDO (unknown origin)
Target sequence in this assay (P48775 whole entry): as the sequence (P48775 whole entry, looked up) above

HeLa [13] = assay: Effect on IFN-gamma-induced IDO1 expression in human HeLa cells at 10 to 50 uM by Western blot analysis; format: functional, cell-based; procedure, shortened: as §3

SMILES | inhibition [1] | inhibition [2] | also measured
Cc1cc(CNc2cc(Br)cc3[nH]ncc23)ccc1O | 28% | 30% | 
CC(Nc1cc(Br)cc2[nH]ncc12)c1ccc([N+](=O)[O-])cc1 (stereo not drawn) | 17% | 56% | 
Nc1nc(CNc2cc(Br)cc3[nH]ncc23)cs1 | inactive | 73% | 
Brc1cc(NCc2cccc3nonc23)c2cn[nH]c2c1 | 91% | 85% | IC50 [3]: 740 nM; inhibition in vivo at 40 mg/kg/day (CT26 [4]): 38.1%; IC50 [5]: 1370 nM; inhibition [5]: Dose-dependent effect; Activity (HeLa [6]): Dose-dependent effect; IC50 [7]: 2940 nM; inhibition in vivo at 80 mg/kg/day (CT26 [8]): 47.3%; Activity (HeLa [9]): Toxic; IC50 [10]: 7540 nM; inhibition [10]: Dose-dependent effect; inhibition in vivo at 20 mg/kg/day (CT26 [11]): 21.7%
Oc1ccc(CNc2cc(Br)cc3[nH]ncc23)cc1Cl | 60% | 19% | 
ONc1ccc(CNc2cc(Br)cc3[nH]ncc23)cc1 | inactive | 6% | 
Nc1ccccc1CNc1cc(Br)cc2[nH]ncc12 | 36% | inactive | 
Brc1cc(NCc2ccncc2)c2cn[nH]c2c1 | 54% | 55% | 
NS(=O)(=O)NCCNc1nonc1/C(=N/O)Nc1ccc(F)c(Br)c1 [EPACADOSTAT] |  |  | inhibition in vivo at 20 mg/kg/day (CT26 [11]): 39.2%
O=C(Nc1ccc(CCNc2cc(Br)cc3[nH]ncc23)cc1)NC1CCOCC1 | inactive | 20% | 
Brc1cc(NCc2ccco2)c2cn[nH]c2c1 | 29% | 64% | 
O=C(O)CNc1cccc(CNc2cc(Br)cc3[nH]ncc23)c1 | 57% | inactive | 
Oc1ccc(CNc2cc(Br)cc3[nH]ncc23)c(F)c1 | 69% | inactive | 
Nc1ccccc1CC(=O)Nc1ccc(CCNc2cc(Br)cc3[nH]ncc23)cc1 | 3% | 29% | 
Oc1ccc(CNc2cc(Br)cc3[nH]ncc23)c(O)c1 | 40% | inactive | 
NS(=O)(=O)c1ccc(CNc2cc(Br)cc3[nH]ncc23)cc1 | 20% | 75% | 
Oc1ccc(CNc2cc(Br)cc3[nH]ncc23)cc1F | 52% | 26% | 
O=C1c2ccccc2-n2c1nc1ccccc1c2=O [TRYPTANTHRIN] |  |  | IC50 [12]: 900 nM
Nc1ccc(CCNc2cc(Br)cc3[nH]ncc23)cc1 | 2% | inactive | 
ONc1cccc(CNc2cc(Br)cc3[nH]ncc23)c1 | 53% | inactive | 
O=C1CCCC(Nc2cccc(CNc3cc(Br)cc4[nH]ncc34)c2)C1 (stereo not drawn) | 52% | 46% | 

SMILES | inhibition [1] | inhibition [2] | also measured
Nc1cccc(CNc2cc(Br)cc3[nH]ncc23)c1 | 31% | inactive | 
N#Cc1ccc(CNc2cc(Br)cc3[nH]ncc23)cc1 | 70% | 73% | 
Nc1cc(CNc2cc(Br)cc3[nH]ncc23)ccc1O | 32% | inactive | 
Oc1cccc(CNc2cc(Br)cc3[nH]ncc23)c1 | 45% | 55% | 
FC(F)(F)c1cccc(CNc2cc(Br)cc3[nH]ncc23)c1 | 16% | 56% | 
Brc1cc(NCc2cnc[nH]2)c2cn[nH]c2c1 | 16% | 54% | 
OCc1ccc(CNc2cc(Br)cc3[nH]ncc23)cc1 | 45% | 56% | 
Oc1ccc(CNc2cc(Br)cc3[nH]ncc23)cc1O | 50% | inactive | 
Brc1cc(NCc2cccc3sccc23)c2cn[nH]c2c1 | 3% | 56% | 
Oc1ccc(CNc2cc(Br)cc3[nH]ncc23)cc1 |  | inactive | Activity (HeLa [13]): inactive; inhibition [5]: inactive
CC(Nc1cc(Br)cc2[nH]ncc12)c1ccccc1 (stereo not drawn) | 14% | inactive | 
OC1CCCC(Nc2cccc(CNc3cc(Br)cc4[nH]ncc34)c2)C1 (stereo not drawn) | 52% | 50% | 
Cc1cc(O)ccc1CNc1cc(Br)cc2[nH]ncc12 | 60% | 19% | 
Nc1ccc2ccccc2c1CNc1cc(Br)cc2[nH]ncc12 | 15% | inactive | 
Nc1ccc(CNc2cc(Br)cc3[nH]ncc23)cc1 | 3% | 24% | 
CC(=O)Nc1ccc(CNc2cc(Br)cc3[nH]ncc23)cc1 | 48% | inactive | 
Brc1cc(NCc2cccs2)c2cn[nH]c2c1 | 54% | 53% | 
CN1CCN(C(=O)c2ccc(Cn3nnc4c3C(=O)c3ccccc3C4=O)cc2)CC1 |  |  | IC50 [12]: 30 nM
CC(C)Nc1cc(Br)cc2[nH]ncc12 | 47% | inactive | 
CCOC(=O)CNc1cccc(CNc2cc(Br)cc3[nH]ncc23)c1 | 29% | inactive | 
Brc1cc(NCc2ccc3c(c2)OCO3)c2cn[nH]c2c1 | 68% | 62% | 
